Bioassay records as filed in PubChem.
RanGTP-Impb inh: disruptors of Ran-importin-beta complex formation – biochemical, FRET, CFP-Ran, YFP-importin-beta, homogeneous, primary screen. 300,000 compounds, 1.1% hits. AID 2216. cell-free CFP-Ran/YFP-importin-beta FRET ratio. inhibition, % (concentration not given with the values);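 active = more than half of the replicate wells show a fall in the fluorescence ratio signal beyond about 16%, limit read from the data, passing the limit was not always enough; inconclusive = exactly half of the replicate wells pass the set limit; inactive = fewer than half of replicates pass the limit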;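 note: 0% = DMSO wells and 100% = Ran loaded with GDP instead of GTP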
Runt-CBFb FRET: inhibitors of human RUNX1 Runt domain binding to CBFb; Q01196+Q13951; Cerulean-Runt/Venus-CBFb FRET ratio 530/480, 1 h; inhibition, % at 20 µM; 220,000 compounds, 0.46% hits;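 active = inhibition over about 50% at 20 µM in the single-dose screen, limit read from the data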;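 note: 0% = DMSO wells and 100% = excess unlabeled CBFb competitor control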
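Assay system: Cerulean-tagged RUNX1 Runt domain (FRET donor) fusion protein / Amount: 100 nM each of Venus-CBFb and Cerulean-Runt domain / Medium: Tris buffer pH 7.5 with salts and BSA / Also added: Venus-CBFb 100 nM / Schedule: 1 h complex formation plus 1 h compound treatment, room temperature / Signal: FRET fluorescence / Read-out: loss of energy transfer signal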
Hck-Nef inh: human Hck-Nef kinase inhibition; P08631; Recombinant Hck-YEEI plus Nef, Z-Lyte FRET kinase assay; inhibition, % at 20 µM; 220,000 compounds, 0.68% hits;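 active = Hck-Nef kinase inhibition above about 50%, limit read from the data; inactive = inhibition below that limit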;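 note: 0% = DMSO with Hck plus Nef and 100% = Hck alone without Nef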
Target sequence (P08631 whole entry, looked up): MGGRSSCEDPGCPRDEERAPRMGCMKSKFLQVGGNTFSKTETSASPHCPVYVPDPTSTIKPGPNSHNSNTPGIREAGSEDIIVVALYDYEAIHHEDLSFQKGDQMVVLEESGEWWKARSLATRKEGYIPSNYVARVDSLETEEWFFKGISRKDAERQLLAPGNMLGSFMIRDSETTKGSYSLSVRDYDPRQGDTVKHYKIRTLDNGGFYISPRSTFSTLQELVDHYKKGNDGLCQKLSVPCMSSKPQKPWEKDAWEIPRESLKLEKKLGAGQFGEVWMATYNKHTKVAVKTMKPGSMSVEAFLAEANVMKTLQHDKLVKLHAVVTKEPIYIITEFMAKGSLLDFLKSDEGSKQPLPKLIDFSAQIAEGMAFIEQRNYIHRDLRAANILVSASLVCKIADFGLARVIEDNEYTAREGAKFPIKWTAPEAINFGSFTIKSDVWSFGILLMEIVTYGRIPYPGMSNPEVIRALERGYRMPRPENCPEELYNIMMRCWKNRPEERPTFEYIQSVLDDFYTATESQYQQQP
Runt-SMMHC FRET: inhibitors of human RUNX1 Runt domain binding to CBFb-SMMHC; AID 1434; 220,000 compounds, 0.74% hits; Q01196+Q13951; inhibition, % at 20 µM; Cerulean-Runt/Venus-CBFb-SMMHC FRET ratio 530/480, 1 h;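 active = mean inhibition across duplicate retests at 20 µM reaching about 50%, limit read from the data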;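 note: 0% = DMSO wells and 100% = wells with excess untagged CBFb-SMMHC; inhibitors lower the FRET ratio by blocking Runt binding to CBFb-SMMHC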
Hck Nef conf: Hck-Nef kinase inhibition, confirmation | 1,300 compounds, 28% hits | calls only at 10 µM | shares compounds with Hck-Nef inh | Recombinant Hck-YEEI:Nef, Z-Lyte FRET kinase assay;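 active = average inhibition of at least 50%, with Z-scores no higher than 3 in both the phospho-tyrosine peptide and fluorescence counterscreens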
* marks the source's active call; other numbers are inactive results; i = inactive; ? = inconclusive; / = no result shown; + = active, no number. An excerpt weighted towards active compounds, which were near 1.8% of everything screened.

SMILES	RanGTP-Impb inh	Runt-CBFb FRET	Hck-Nef inh	Runt-SMMHC FRET	Hck Nef conf
CN(C)c1ccc(/C=C/C=C2/C(=O)NC(=O)N(c3ccccc3)C2=O)cc1	6	16	57*	14	i
O=C(CCC(=O)N1CCC2(CC1)OCCO2)Nc1nnc(C2CCCCC2)s1	0	2	12	-1	/
O=C1NC(=S)N(c2ccc(F)cc2)C(=O)/C1=C\c1ccoc1	/	11	79*	5	+
O=c1c2ccccc2nc(SCC2CCCCO2)n1-c1ccccc1 (stereo not drawn)	0	-1	5	0	/
Cc1ccc(C2(O)CN3CCC2CC3)cc1 (stereo not drawn)	1	/	/	/	/
Cc1ccc(N2C(=O)NC(=O)/C(=C\C=C\c3ccco3)C2=O)cc1C	-7	7	68*	-36	i
O=[N+]([O-])[N-][n+]1cnn(Cc2ccccc2)c1	-11	0	-21	1	/
O=c1c2ccccc2nc(-c2ccccc2)n1-c1ccccc1	-1	0	3	3	/
O=C1NC(=O)N(CCc2ccc(F)cc2)C(=O)/C1=C/c1ccco1	-5	/	167*	6	+
Cc1ccc(N2C(=O)NC(=O)/C(=C\C=C\c3ccco3)C2=O)cc1	3	11	29	-34	/
CCN1C(=O)/C(=C/c2ccc3c(c2)CCN3CCCCl)C(=O)NC1=S	25	8	55*	5	+
CCCCC(=O)N/N=C/c1c(O)n(CCc2ccc(OC)c(OC)c2)c(=O)[nH]c1=O	-1	-3	78*	4	i
C=CCn1c(O)c(C(C)=Nc2ccc(C(=O)O)cc2)c(=O)[nH]c1=O	0	-1	15	-1	/
COCCCn1c(N)c(C(=O)NCCC(C)C)c2nc3ccccc3nc21	103*	17	50*	88	i
Oc1ccc(C(=C(Cl)Cl)c2ccc(O)cc2)cc1	1	/	/	/	/
Cc1ccc(S(=O)(=O)N(c2cc(Cl)c(O)c(Cl)c2)P(=O)(OC(C)C)OC(C)C)cc1	0	0	-3	4	/
C=CCN1C(=O)NC(=O)/C(=C\c2ccc(-c3ccccc3[N+](=O)[O-])o2)C1=O	-1	-1	70*	23	+
COC(=O)C1=C(c2ccc(S(C)(=O)=O)cc2)C[C@@H]2CC[C@H]1N2C(=O)NCCNC(C)=O	7	/	/	/	/
CC(C)c1ccc(-n2c(O)c(C=NC(CCS(C)=O)C(=O)O)c(=O)[nH]c2=S)cc1 (stereo not drawn)	2	1	-5	1	/
COc1ccc(N2C(=O)NC(=O)/C(=C\c3ccc([N+](=O)[O-])s3)C2=O)cc1	-3	20	64*	-3	i
COc1ccc(OC)c(N2C(=O)NC(=O)/C(=C/c3ccc([N+](=O)[O-])s3)C2=O)c1	1	19	89*	11	i
C=CCN1C(=O)NC(=O)/C(=C/C=C/c2ccccc2)C1=O	3	25	51*	34	i
COc1ccc(N2C(=O)/C(=C/c3cccs3)C(=O)NC2=S)cc1	8	24	21	26	/
COc1ccc2c(c1)c(C(=O)O)c(C)n2CC(C)C	7	-2	-1	-2	/
O=C1NC(=S)N(C2CC2)C(=O)/C1=C/c1ccc2c(c1)CCN2CCCCl	1	8	24	1	/
SMILES	RanGTP-Impb inh	Runt-CBFb FRET	Hck-Nef inh	Runt-SMMHC FRET	Hck Nef conf
NC(=S)c1cn(C2OC(CO)C(O)C2O)c2ncnc(N)c12 (stereo not drawn)	11	35	95*	12	+
Cc1ccc(N2C(=O)NC(=O)/C(=C/c3ccc(-c4ccc(C(=O)O)c(Cl)c4)o3)C2=O)cc1	6	18	52*	0	/
CN(C)C1=NP(N(C)C)(N(C)C)=NC(c2ccccc2)=N1	1	0	1	2	/
C[C@H](NC(=O)N1C[C@H]2C[C@@H](C1)c1cccc(=O)n1C2)C(=O)Nc1cccc(F)c1	-5	/	/	/	/
COc1ccc(N2C(=O)NC(=O)/C(=C/c3ccc([N+](=O)[O-])s3)C2=O)cc1	?	23	19	30	/
CC(C)OCCCNC(=O)c1c(N)n(CC2CCCO2)c2nc3ccccc3nc12 (stereo not drawn)	103*	74*	52*	62*	/
COc1ccc(Cn2c(N)c(C(=O)NCc3ccco3)c3nc4ccccc4nc32)cc1OC	/	17	62*	57*	i
